Here are results for 19 compounds from ChEMBL document CHEMBL1134485, “Diguanidino and "reversed" diamidino 2,5-diarylfurans as antimicrobial agents” (2001).

Broadly, the MFC is the smallest concentration meeting the test's criterion for killing the fungus. As usually defined, the MIC is the smallest concentration in the dilution series that meets the test's criterion for growth inhibition. Higher therefore signals a need for much substance.

SMILES strings stand for the structures. Converted amounts (≈) assume the structure as drawn. Where only a bound is given, the exact number is not on record here.

Assay [1] deals with Aspergillus fumigatus. Put plainly: In vitro minimum fungicidal concentration required to inhibit Aspergillus fumigatus(MFC). It is filed as functional. In a few lines: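 Mould MFC: 100 µL aliquots from macrodilution tubes (RPMI 1640/MOPS pH 7.0, 0.5 × 10³ to 2.5 × 10³ CFU/mL conidial inoculum, 30 °C, 48-72 h, drug 100 to 0.09 µg/mL) showing complete growth inhibition plated on Sabouraud agar; MFC taken as lowest drug concentration giving three or fewer colonies.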

In assay [2] the test system is Candida albicans. Briefly: In vitro minimum inhibitory concentration against Candida albicans. It is filed as functional.
The test system of assay [3] is Nucleic Acid.
Assay [4] concerns Candida albicans. Briefly: In vitro minimum fungicidal concentration against Candida albicans. It is filed as functional. In a few lines: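 Yeast MFC: after broth macrodilution (RPMI 1640/MOPS pH 7.0, 0.5 × 10³ to 2.5 × 10³ CFU/mL, 35 °C, 48 h or 72 h for C. neoformans, drug 100 to 0.09 µg/mL), 100 µL from tubes with complete inhibition plated on Sabouraud agar; lowest concentration yielding three or fewer colonies recorded.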

Assay [5] relates to Nucleic Acid. This is another data set of the same source.
Assay [6] relates to Aspergillus fumigatus. Briefly: Antimicrobial activity against Aspergillus fumigatus (MIC). It is filed as functional.
Assay [7] has as its system Mycobacterium tuberculosis. Briefly: In vitro minimum inhibitory concentration required to inhibit Mycobacterium tuberculosis. In kind it is functional. A digest of the protocol:
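M. tuberculosis H37Rv grown in BACTEC 12B medium; fluorometric broth microdilution (Microplate Alamar Blue Assay). […] MIC = lowest concentration reducing relative fluorescence units by ≥90% relative to control culture. Testing done by TAACF.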

Assay [8] relates to Nucleic Acid. Briefly: DNA binding affinity to poly dA.dT. It is filed as nucleic-acid assay.
For assay [9], the system named is Aspergillus fumigatus. Put plainly: In vitro antimicrobial activity against Aspergillus fumigatus (MIC). It is filed as functional.

Regarding `Cc1cc(NC(=N)c2ccccn2)cc(C)c1-c1ccc(-c2c(C)cc(NC(=N)c3ccccn3)cc2C)o1`, the MFC in assay [1] and in assay [4] was greater than 100 µg/mL each time. The MIC in [2] and in [6] was 10 µg/mL (≈ 19.4 µM) in each case. Moreover, the ΔTm in [3] amounted to 1.2; in [5], 5.7.

The compound `N=C(Nc1ccc(-c2ccc(-c3ccc(NC(=N)C4CCCCC4)cc3)o2)cc1)C1CCCCC1` showed an MFC in assay [1] greater than 100 µg/mL. Also, the minimum inhibitory concentration (MIC) was greater than 100 µg/mL in [2], 100 µg/mL (≈ 213 µM) in assay [6] and no more than 6.25 µg/mL in assay [7]. Besides, the ΔTm in assay [3] was determined as 12.8; in [5], 26.7.

Regarding `Cl.Cl.N=C(N)Nc1ccc(-c2ccc(-c3ccc(NC(=N)N)cc3C(F)(F)F)o2)c(C(F)(F)F)c1`, the values for the minimal fungicidal concentration (MFC) in [1] and in assay [4] were 100 µg/mL and 10 µg/mL, respectively. For the same compound, the MIC in assay [2] was 10 µg/mL; in assay [6], 100 µg/mL; in assay [7], 8 µg/mL. The results for the ΔTm in [3] and in assay [5] were 0 and 5.9, respectively.

Compound `OC(Cn1cncn1)(Cn1cncn1)c1ccc(F)cc1F` [FLUCONAZOLE] came in with a minimum inhibitory concentration (MIC) in assay [2] of 6.25 µg/mL (≈ 20.4 µM). In addition, the MFC in [4] came out at 25 µg/mL (≈ 81.6 µM).

On to `N=C(Nc1ccc(-c2ccc(-c3ccc(NC(=N)c4ccccn4)cc3Cl)o2)c(Cl)c1)c1ccccn1`, for which the figures for the minimum inhibitory concentration (MIC) in assay [2], in assay [6] and in [7] were 100 µg/mL (≈ 190 µM), greater than 100 µg/mL and 8 µg/mL (≈ 15.2 µM), respectively. Moreover, the results for the ΔTm in [3] and in assay [5] were 0 and 5.2, respectively. The compound also had a minimum fungicidal concentration (MFC) in [4] greater than 100 µg/mL.

As to `COc1cc(NC(=N)c2ccccn2)ccc1-c1ccc(-c2ccc(NC(=N)c3ccccn3)cc2OC)o1`, the MFC in assay [1] and in assay [4] was no more than 1 µg/mL each time. Also, the minimum inhibitory concentration (MIC) in assay [2], in assay [6] and in assay [7] was no more than 1 µg/mL throughout. Further, the values for the ΔTm in [3] and in assay [5] were 7.8 and 19, respectively.

Regarding `Cc1cc(NC(=N)N)ccc1-c1ccc(-c2ccc(NC(=N)N)cc2C)o1.Cl.Cl`, the MFC in assay [1] turned out to be 33.4 µg/mL; in assay [4], 2.08 µg/mL. Also, the values for the MIC in [2], in assay [6] and in assay [7] were 1.04 µg/mL, 33.4 µg/mL and no more than 1 µg/mL, respectively. In addition, the ΔTm in assay [3] worked out at 6.9; in [5], 17.8.

Regarding `COc1cc(NC(=N)N)ccc1-c1ccc(-c2ccc(NC(=N)N)cc2OC)o1.Cl.Cl`, the MFC in assay [1] and in assay [4] was 100 µg/mL each time. The MIC in [2] was found to be 10 µg/mL; in [6], 100 µg/mL; in [7], 16 µg/mL. The ΔTm came out at 2.8 in assay [3] and 15.2 in assay [5].

Take `Cl.Cl.N=C(N)Nc1ccc(-c2ccc(-c3ccc(NC(=N)N)cc3Cl)o2)c(Cl)c1`: the MFC in assay [1] and in [4] was 100 µg/mL each time. Also, the MIC in [2] turned out to be 10 µg/mL; in assay [6], 100 µg/mL; in assay [7] it was 4 µg/mL. The ΔTm came out at 4.7 in [3] and 26.1 in [5].

As for `N=C(Nc1ccc(-c2ccc(-c3ccc(NC(=N)c4ccccn4)cc3)o2)cc1)c1ccccn1`, the ΔTm in assay [3] was 7.5; in [5], 19.6. In addition, in [7], the MIC was found to be 1.56 µg/mL (≈ 3.4 µM).

As for `Cc1cc(NC(=N)N)cc(C)c1-c1ccc(-c2c(C)cc(NC(=N)N)cc2C)o1`, the values for the ΔTm in [3] and in assay [5] were 1.4 and 2.7, respectively.

Turning to `Cc1cc(NC(=N)c2ccc3ccccc3n2)ccc1-c1ccc(-c2ccc(NC(=N)c3ccc4ccccc4n3)cc2C)o1`, the MIC in assay [2] and in assay [6] was 100 µg/mL (≈ 170 µM) in each case. Moreover, the ΔTm in [3] is 1.1; in [8], 7.5. In assay [4], this compound came in with an MFC of 100 µg/mL (≈ 170 µM).

`N=C(N)c1ccc(-c2ccc(-c3ccc(C(=N)N)cc3)o2)cc1` [FURAMIDINE]: the MIC in [2] came to 6.25 µg/mL (≈ 20.5 µM). Further, the figures for the ΔTm in [3] and in assay [5] were 11.7 and 25, respectively. The same compound displayed a minimum fungicidal concentration (MFC) in [4] of 25 µg/mL (≈ 82.1 µM).

On to `Cc1cc(NC(=N)c2ccccn2)ccc1-c1ccc(-c2ccc(NC(=N)c3ccccn3)cc2C)o1`, for which the minimal fungicidal concentration (MFC) in assay [1] was determined as 100 µg/mL (≈ 206 µM); in assay [4], 10 µg/mL (≈ 20.6 µM). The MIC in assay [2] was 10 µg/mL (≈ 20.6 µM); in [6] it was 10 µg/mL (≈ 20.6 µM); in [7], no more than 1 µg/mL. Further, the ΔTm in [3] was found to be 8.9; in assay [5], 22.6.

On to `Cc1cc(NC(=N)c2ccccc2)ccc1-c1ccc(-c2ccc(NC(=N)c3ccccc3)cc2C)o1`, for which the minimal inhibitory concentration (MIC) in assay [2] was found to be 3.12 µg/mL (≈ 6.44 µM); in assay [7], 3.13 µg/mL (≈ 6.46 µM). Besides, the ΔTm in [3] turned out to be 7.8; in assay [5], 24.9. The compound further gave an MFC in [4] of 6.25 µg/mL (≈ 12.9 µM).

Compound `CC(=N)Nc1ccc(-c2ccc(-c3ccc(NC(C)=N)cc3)o2)cc1` came in with an MFC in assay [1] greater than 100 µg/mL. Also, the MIC in assay [2] is greater than 100 µg/mL; in assay [6], 100 µg/mL (≈ 301 µM). Besides, the figures for the ΔTm in [3] and in [5] were 6 and 15.9, respectively.

For the compound `Cl.Cl.N=C(N)Nc1ccc(-c2ccc(-c3ccc(NC(=N)N)cc3)o2)cc1`, the figures for the minimum fungicidal concentration (MFC) in [1] and in assay [4] were greater than 100 µg/mL and 25 µg/mL, respectively. The minimum inhibitory concentration (MIC) in [9] stood at 100 µg/mL; in assay [2], 12.5 µg/mL; in assay [7], 3.13 µg/mL. The ΔTm in assay [3] stood at 10.8; in [5], 21.6.

On to `CO[C@H]1/C=C/O[C@@]2(C)Oc3c(C)c(O)c4c(O)c(c(/C=N/N5CCN(C)CC5)c(O)c4c3C2=O)NC(=O)/C(C)=C\C=C\[C@H](C)[C@H](O)[C@@H](C)[C@@H](O)[C@@H](C)[C@H](OC(C)=O)[C@@H]1C` [RIFAMPIN], for which the lowest concentration to inhibit growth in [7] (MIC) was 0.062 µg/mL (≈ 0.0753 µM).

As to `Cl.Cl.N=C(Nc1ccc(-c2ccc(-c3ccc(NC(=N)c4ccccc4)cc3)o2)cc1)c1ccccc1`, the MIC worked out at 25 µg/mL in assay [2] and 1.56 µg/mL in [7]. Besides, the ΔTm in assay [3] was found to be 15; in [5], 28.6. In [4], this compound yielded an MFC of 50 µg/mL.
